Data published in ChEMBL document CHEMBL4033712, “Synthesis and biological evaluation of new C-12(α/β)-(N-) sulfamoyl-phenylamino-14-deoxy-andrographolide derivatives as potent anti-cancer agents” (Bioorg Med Chem Lett, 2017).

What was measured:
Assay type in all cases: functional
UACC-257 = experiment: Anticancer activity against human UACC257 cells assessed as cell growth at 10 uM after 48 hrs by sulforhodamine B assay relative to control; conditions: UACC-257, 48 h, read-out: Activity
Method in brief: (§1)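 NCI-60 single-dose screen: compound added at 10 µM, cultures incubated 48 h. End point by sulforhodamine B protein-binding dye. Value reported as percent growth of treated cells relative to untreated control cells.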

SF-295 = experiment: Anticancer activity against human SF295 cells assessed as cell growth at 10 uM after 48 hrs by sulforhodamine B assay relative to control; conditions: SF-295, 48 h, read-out: Activity
Method in brief: (§2)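 Single-dose NCI-60 panel screen: compound added at 10 µM and the culture incubated 48 h. The end point was read by protein staining with sulforhodamine B. The value is percent growth of treated cells relative to untreated control cells, reported as a mean graph across the panel.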

NCI-H23 = experiment: Anticancer activity against human NCI-H23 cells assessed as cell growth at 10 uM after 48 hrs by sulforhodamine B assay relative to control; conditions: NCI-H23, 48 h, read-out: Activity; method in brief: as §2
EKVX = experiment: Anticancer activity against human EKVX cells assessed as cell growth at 10 uM after 48 hrs by sulforhodamine B assay relative to control; conditions: read-out: Activity; method in brief: as §2
ACHN = experiment: Anticancer activity against human ACHN cells assessed as cell growth at 10 uM after 48 hrs by sulforhodamine B assay relative to control; conditions: read-out: Activity; method in brief: as §2
NCI/ADR-RES = experiment: Anticancer activity against human NCI/ADR-RES cells assessed as cell growth at 10 uM after 48 hrs by sulforhodamine B assay relative to control; conditions: read-out: Activity; method in brief: as §2
K562 = experiment: Anticancer activity against human K562 cells assessed as cell growth at 10 uM after 48 hrs by sulforhodamine B assay relative to control; conditions: K562, 48 h, read-out: Activity; method in brief: as §2
BT-549 = experiment: Anticancer activity against human BT549 cells assessed as cell growth at 10 uM after 48 hrs by sulforhodamine B assay relative to control; conditions: BT-549, 48 h, read-out: Activity; method in brief: as §2
PC-3 = experiment: Anticancer activity against human PC3 cells assessed as cell growth at 10 uM after 48 hrs by sulforhodamine B assay relative to control; conditions: PC-3, 48 h, read-out: Activity; method in brief: as §2
HT-29 = experiment: Anticancer activity against human HT-29 cells assessed as cell growth at 10 uM after 48 hrs by sulforhodamine B assay relative to control; conditions: HT-29, 48 h, read-out: Activity; method in brief: as §2
LOX IMVI = experiment: Anticancer activity against human LOXIMVI cells assessed as cell growth at 10 uM after 48 hrs by sulforhodamine B assay relative to control; conditions: read-out: Activity; method in brief: as §2
OVCAR-3 = experiment: Anticancer activity against human OVCAR3 cells assessed as cell growth at 10 uM after 48 hrs by sulforhodamine B assay relative to control; conditions: OVCAR-3, 48 h, read-out: Activity; method in brief: as §2
SR = experiment: Anticancer activity against human SR cells assessed as cell growth at 10 uM after 48 hrs by sulforhodamine B assay relative to control; conditions: read-out: Activity; method in brief: as §1
SK-MEL-28 = experiment: Anticancer activity against human SK-MEL-28 cells assessed as cell growth at 10 uM after 48 hrs by sulforhodamine B assay relative to control; conditions: SK-MEL-28, 48 h, read-out: Activity; method in brief: as §2
HCT-15 = experiment: Anticancer activity against human HCT15 cells assessed as cell growth at 10 uM after 48 hrs by sulforhodamine B assay relative to control; conditions: HCT-15, 48 h, read-out: Activity; method in brief: as §2
CAKI-1 = experiment: Anticancer activity against human Caki1 cells assessed as cell growth at 10 uM after 48 hrs by sulforhodamine B assay relative to control; conditions: CAKI-1, 48 h, read-out: Activity; method in brief: as §2
M14 = experiment: Anticancer activity against human M14 cells assessed as cell growth at 10 uM after 48 hrs by sulforhodamine B assay relative to control; conditions: M14, 48 h, read-out: Activity; method in brief: as §2
SK-OV-3 = experiment: Anticancer activity against human SKOV3 cells assessed as cell growth at 10 uM after 48 hrs by sulforhodamine B assay relative to control; conditions: SK-OV-3, 48 h, read-out: Activity; method in brief: as §2
MDA-MB-435 = experiment: Anticancer activity against human MDA-MB-435 cells assessed as cell growth at 10 uM after 48 hrs by sulforhodamine B assay relative to control; conditions: MDA-MB-435, 48 h, read-out: Activity; method in brief: as §2
SNB-75 = experiment: Anticancer activity against human SNB75 cells assessed as cell growth at 10 uM after 48 hrs by sulforhodamine B assay relative to control; conditions: SNB-75, 48 h, read-out: Activity; method in brief: as §1
SW-620 = experiment: Anticancer activity against human SW620 cells assessed as cell growth at 10 uM after 48 hrs by sulforhodamine B assay relative to control; conditions: SW-620, 48 h, read-out: Activity; method in brief: as §1
SK-MEL-5 = experiment: Anticancer activity against human SK-MEL-5 cells assessed as cell growth at 10 uM after 48 hrs by sulforhodamine B assay relative to control; conditions: SK-MEL-5, 48 h, read-out: Activity; method in brief: as §2
NCI-H226 = experiment: Anticancer activity against human NCI-H226 cells assessed as cell growth at 10 uM after 48 hrs by sulforhodamine B assay relative to control; conditions: NCI-H226, 48 h, read-out: Activity; method in brief: as §2
COLO 205 = experiment: Anticancer activity against human COLO205 cells assessed as cell growth at 10 uM after 48 hrs by sulforhodamine B assay relative to control; conditions: COLO 205, 48 h, read-out: Activity; method in brief: as §2
CCRF-CEM = experiment: Anticancer activity against human CCRF-CEM cells assessed as cell growth at 10 uM after 48 hrs by sulforhodamine B assay relative to control; conditions: read-out: Activity; method in brief: as §2
MDA-MB-231 = experiment: Anticancer activity against human MDA-MB-231 cells assessed as cell growth at 10 uM after 48 hrs by sulforhodamine B assay relative to control; conditions: MDA-MB-231, 48 h, read-out: Activity; method in brief: as §2
MDA-MB-468 = experiment: Anticancer activity against human MDA-MB-468 cells assessed as cell growth at 10 uM after 48 hrs by sulforhodamine B assay relative to control; conditions: MDA-MB-468, 48 h, read-out: Activity; method in brief: as §2
RPMI-8226 = experiment: Anticancer activity against human RPMI8226 cells assessed as cell growth at 10 uM after 48 hrs by sulforhodamine B assay relative to control; conditions: RPMI-8226, 48 h, read-out: Activity; method in brief: as §2
Hs-578T = experiment: Anticancer activity against human Hs 578T cells assessed as cell growth at 10 uM after 48 hrs by sulforhodamine B assay relative to control; conditions: read-out: Activity; method in brief: as §2
MCF7 = experiment: Anticancer activity against human MCF7 cells assessed as cell growth at 10 uM after 48 hrs by sulforhodamine B assay relative to control; conditions: MCF7, 48 h, read-out: Activity; method in brief: as §2
U-251 = experiment: Anticancer activity against human U251 cells assessed as cell growth at 10 uM after 48 hrs by sulforhodamine B assay relative to control; conditions: U-251, 48 h, read-out: Activity; method in brief: as §1
UO-31 = experiment: Anticancer activity against human UO31 cells assessed as cell growth at 10 uM after 48 hrs by sulforhodamine B assay relative to control; conditions: UO-31, 48 h, read-out: Activity; method in brief: as §1

Row | SMILES | growth at 10 µM (UACC-257) [%] | growth at 10 µM (SF-295) [%] | growth at 10 µM (NCI-H23) [%] | growth at 10 µM (EKVX) [%] | growth at 10 µM (ACHN) [%] | growth at 10 µM (NCI/ADR-RES) [%] | growth at 10 µM (K562) [%] | growth at 10 µM (BT-549) [%] | growth at 10 µM (PC-3) [%] | growth at 10 µM (HT-29) [%] | growth at 10 µM (LOX IMVI) [%] | growth at 10 µM (OVCAR-3) [%] | growth at 10 µM (SR) [%] | growth at 10 µM (SK-MEL-28) [%] | growth at 10 µM (HCT-15) [%] | growth at 10 µM (CAKI-1) [%] | growth at 10 µM (M14) [%] | growth at 10 µM (SK-OV-3) [%] | growth at 10 µM (MDA-MB-435) [%] | growth at 10 µM (SNB-75) [%] | other results
1 | C=C1CC[C@@H]2[C@](C)(COC(C)=O)[C@H](OC(C)=O)CC[C@@]2(C)[C@H]1CC(Nc1ccc(S(=O)(=O)Nc2nccc(C)n2)cc1)C1=CCOC1=O (stereo partly specified) | 48.5 | 78.7 | 48.4 | 79.2 | -37.2 | 20.9 | 3.62 | -2.66 | 41.5 | -28.2 | -72.9 | -45 | 0.79 | -7.05 | -42 | 61.4 | 11.2 | 101 | 0.23 | 9.66 | growth at 10 µM (SW-620): -49.6%; growth at 10 µM (SK-MEL-5): 45%; growth at 10 µM (NCI-H226): -12.1%; growth at 10 µM (COLO 205): 9.64%; growth at 10 µM (CCRF-CEM): -19.2%; growth at 10 µM (MDA-MB-231): 13.3%; growth at 10 µM (MDA-MB-468): -45.8%; growth at 10 µM (RPMI-8226): -5.56%; growth at 10 µM (Hs-578T): 68.6%; growth at 10 µM (MCF7): 0.14%; growth at 10 µM (U-251): 14.6%; growth at 10 µM (UO-31): 33.4%
2 | C=C1CC[C@@H]2[C@](C)(COC(C)=O)[C@H](OC(C)=O)CC[C@@]2(C)[C@H]1CC(Nc1ccc(S(=O)(=O)Nc2cc(C)on2)cc1)C1=CCOC1=O (stereo partly specified) | 69 | 100 | 71 | 82 | 19.5 | 31.6 | 9.67 | 27.2 | 70.8 | -11 | -72.7 | 7.95 | 1.4 | 38.1 | 0.18 | 44 | 29.9 | 109 | 35 | 59.4 | growth at 10 µM (SW-620): 14.7%; growth at 10 µM (SK-MEL-5): 44.1%; growth at 10 µM (NCI-H226): 79.5%; growth at 10 µM (COLO 205): 29%; growth at 10 µM (CCRF-CEM): -19.1%; growth at 10 µM (MDA-MB-231): 61.1%; growth at 10 µM (MDA-MB-468): 3.23%; growth at 10 µM (RPMI-8226): -15.2%; growth at 10 µM (Hs-578T): 89.5%; growth at 10 µM (MCF7): 12.2%; growth at 10 µM (U-251): 30%; growth at 10 µM (UO-31): 56.9%
3 | C=C1CC[C@@H]2[C@](C)(COC(C)=O)[C@H](OC(C)=O)CC[C@@]2(C)[C@H]1CC(Nc1ccc(S(=O)(=O)Nc2ccc(Cl)nn2)cc1)C1=CCOC1=O (stereo partly specified) | 44 | 92.8 | 58.2 | 87.3 | 16.1 | 16.7 | 6.81 | -9.45 | 38.4 | -18.3 | -84.6 | -56.1 | -5.26 | 6.66 | -18.4 | 31.8 | 10.7 | 86.1 | 8.13 | 25.2 | growth at 10 µM (SW-620): -37.7%; growth at 10 µM (SK-MEL-5): 35.8%; growth at 10 µM (NCI-H226): -10%; growth at 10 µM (COLO 205): 18%; growth at 10 µM (CCRF-CEM): -10.3%; growth at 10 µM (MDA-MB-231): 23.8%; growth at 10 µM (MDA-MB-468): -32.3%; growth at 10 µM (RPMI-8226): -19.2%; growth at 10 µM (Hs-578T): 75.6%; growth at 10 µM (MCF7): 16.8%; growth at 10 µM (U-251): -41.2%; growth at 10 µM (UO-31): 18.4%
